Bounds are passed on as bounds.

The IC50 is the concentration that gives 50% inhibition. Low readings indicate greater potency, high ones weaker potency. The EC30 is the concentration at which the effect reaches the 30% level. High values mean a need for much substance, low ones an effect from little substance.

Test [1] deals with cGMP-specific 3',5'-cyclic phosphodiesterase (Canis lupus familiaris, UniProt O77746). Description: Inhibition of canine lung PDE5 using [3H]cGMP incubated for 30 mins by scintillation analysis. In short, it runs like this: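 Radiolabeled nucleotide method using PDE5 isolated from canine lung. Started with [³H]cGMP plus unlabeled cGMP, 37 °C for 30 min, stopped by boiling 1.5 min. Crotalus atrox venom step at 37 °C for 30 min, column separation, eluate counted by scintillation.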

The test system of a further test is Corpus cavernosum. Description: Relaxation effect on phenylephrine-induced contractile response in isolated rabbit corpus cavernosum. Format: functional. To be noted: Oryctolagus cuniculus. In short, it runs like this: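 Isolated rabbit corpus cavernosum strips in organ baths. High-KCl (120 mM) PSS contraction checked twice, then phenylephrine (5 × 10⁻⁶ M) gave a tonic contraction. Once stable, test compound (10⁻¹⁰–10⁻⁶ M) or vehicle added at 30 min intervals. EC30 derived from the logarithmic concentration–inhibition curve.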

Test [2] in a line: Selectivity for bovine retina PDE6 to canine lung PDE5.

As to `COc1ccc(CNc2nc(N3CCC[C@H]3CO)ncc2C(=O)c2ccccn2)cc1Cl`, in test [1], the IC50 worked out at 12 nM.

In turn, `COc1ccc(CNc2nc(N3CCC[C@H]3CO)ncc2C(=O)c2cc(OC)c(OC)c(OC)c2)cc1Cl` showed an IC50 in test [1] of 0.21 nM. In the test with Corpus cavernosum, this compound returned an EC30 of over 100 nM. For the same compound, the Ratio IC50 in test [2] came out at 5700.

In test [1], `COc1ccc(CNc2nc(N3CCC[C@H]3CO)ncc2C(=O)CCN2CCOCC2)cc1Cl` returned an IC50 of 2.9 nM.

For `COc1ccc(Cn2c(=O)ccc3cnc(N4CCC[C@H]4CO)nc32)cc1Cl`, 3.3 nM corresponded to half-maximal inhibition in test [1] (IC50). The compound further yielded an EC30 with Corpus cavernosum of 2.2 nM. Further, the Selectivity ratio in test [2] is 850.

Take `CCCc1nn(C)c2c(=O)[nH]c(-c3cc(S(=O)(=O)N4CCN(C)CC4)ccc3OCC)nc12` [SILDENAFIL]: it took 8.7 nM to reach the 30% level in the test with Corpus cavernosum (EC30).

Turning to `COc1ccc(Cn2c(=O)cc(-c3nccn3C)c3cnc(N4CCC[C@H]4CO)nc32)cc1Cl`, in test [1], the IC50 was determined as 7.2 nM.

For `COc1ccc(Cn2c(=O)cc(C)c3cnc(N4CCC[C@H]4CO)nc32)cc1Cl`, the midpoint of inhibition in test [1], the IC50, lay at 0.86 nM. The compound further yielded an EC30 with Corpus cavernosum of 0.85 nM. Besides, in test [2], the Selectivity ratio was 2300.

For `COc1ccc(CNc2nc(N3CCC[C@H]3CO)ncc2C=O)cc1Cl`, the IC50 in test [1] was 33 nM.

`COc1ccc(CNc2nc(N3CCC[C@H]3CO)ncc2C(C)=O)cc1Cl`: in test [1], the IC50 came out at 5.2 nM.

In test [1], `COc1ccc(Cn2c(=O)cc(CCN3CCOCC3)c3cnc(N4CCC[C@H]4CO)nc32)cc1Cl` registered an IC50 of 0.98 nM. In the test with Corpus cavernosum, this compound registered an EC30 of 8.6 nM. For the same compound, the Selectivity ratio in test [2] stood at 1600.

For `COc1ccc(Cn2c(=O)cc(-c3ccccn3)c3cnc(N4CCC[C@H]4CO)nc32)cc1Cl`, in test [1], half-maximal inhibition (IC50) was put at 1.7 nM. Moreover, the Selectivity ratio in test [2] came out at 1900.

As to `COc1ccc(CNc2nc(N3CCC[C@H]3CO)ncc2C(=O)c2nccn2C)cc1Cl`, the IC50 in test [1] came out at 12 nM.

Source of the values: ChEMBL document CHEMBL3400122, “8-(3-chloro-4-methoxybenzyl)-8H-pyrido[2,3-d]pyrimidin-7-one derivatives as potent and selective phosphodiesterase 5 inhibitors” (Bioorg Med Chem Lett, 2015).
